Source: ChEMBL document CHEMBL3797083, “A New Series of Orally Bioavailable Chemokine Receptor 9 (CCR9) Antagonists; Possible Agents for the Treatment of Inflammatory Bowel Disease” (J Med Chem, 2016)
Converted amounts (≈) assume the structure as drawn. The source made the active and inactive calls. The rule behind the calls is not given here.

How the values were obtained:
[1] = Absolute bioavailability in mouse at 1 mg/kg, iv 10 mg/kg, po; format: ADME, organism-based; settings: in vivo
[2] = Clearance in mouse at 1 mg/kg, iv; format: ADME, organism-based; settings: in vivo
[3] = Metabolic stability of compound in mouse liver microsomes assessed as remaining compound at 37 deg C; format: ADME
[4] = Elimination half life in mouse at 1 mg/kg, iv; format: ADME, organism-based; settings: in vivo, read-out: beta t1/2 (converted)
[5] = AUC in mouse at 10 mg/kg, po; format: ADME, organism-based; settings: in vivo
[6] = Solubility of compound at pH 7.4 buffer; format: physicochemical
Summary of the method: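 Solubility was measured at pH 7.4. Each value is the mean of three replicates.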

[7] = test system: Liver microsome; experiment: Metabolic stability of compound in human liver microsomes assessed as remaining compound at 37 deg C; format: ADME
Summary of the method: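 Test compound incubated with human liver microsomes at 37 °C. Loss of parent compound was followed over a 30 min period, and the percentage remaining is reported as the mean of 3 replicates.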

[8] = test system: Mus musculus; experiment: Anticolitis activity in DSS-induced acute colitis C57BL/6 mouse model assessed as reduction in disease activity index at 50 mg/kg, sc bid for 10 days; format: functional; design: scale not given: the % may be the effect or the level left
[9] = biological target: T1, C-C chemokine receptor type 9 (Homo sapiens, UniProt P51686); experiment: Antagonist activity at CCR9 receptor in human MOLT4 cells assessed as inhibition of CCL25-induced increase in intracellular calcium level preincubated for 1 hr followed CCL25 addition by FLIPR assay; format: functional, cell-based, MOLT-4
T1 sequence (P51686 whole entry): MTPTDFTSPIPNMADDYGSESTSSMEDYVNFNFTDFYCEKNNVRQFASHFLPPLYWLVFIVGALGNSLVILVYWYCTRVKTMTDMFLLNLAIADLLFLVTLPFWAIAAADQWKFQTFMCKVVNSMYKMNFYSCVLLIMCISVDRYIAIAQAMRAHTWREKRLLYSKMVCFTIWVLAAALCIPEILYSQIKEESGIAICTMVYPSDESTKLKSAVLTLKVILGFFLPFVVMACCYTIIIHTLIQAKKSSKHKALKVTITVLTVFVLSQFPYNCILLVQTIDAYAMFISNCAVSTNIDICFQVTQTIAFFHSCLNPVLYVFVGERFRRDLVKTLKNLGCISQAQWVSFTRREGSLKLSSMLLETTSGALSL

[10] = test system: Mus musculus; experiment: Anticolitis activity in DSS-induced acute colitis C57BL/6 mouse model assessed as reduction in disease activity index at 30 mg/kg, po bid for 10 days; format: functional; settings: C57BL/6, po, 240 h
[11] = test system: Mus musculus; experiment: Anticolitis activity in DSS-induced acute colitis C57BL/6 mouse model assessed as reduction in disease activity index at 10 mg/kg, po bid for 10 days; format: functional; settings: C57BL/6, po, 240 h
[12] = test system: Mus musculus; experiment: Anticolitis activity in DSS-induced acute colitis C57BL/6 mouse model assessed as reduction in disease activity index at 100 mg/kg, po bid for 10 days; format: functional; settings: C57BL/6, po, 240 h
[13] = test system: Mus musculus; experiment: Anticolitis activity in DSS-induced chronic colitis C57BL/6 mouse model assessed as reduction in disease activity index at 30 mg/kg, po bid for 30 days; format: functional, organism-based
[14] = test system: Mus musculus; experiment: Anticolitis activity in DSS-induced acute colitis C57BL/6 mouse model assessed as reduction in disease activity index at 3 mg/kg, po bid for 10 days; format: functional; settings: C57BL/6, po, 240 h
[15] = test system: Mus musculus; experiment: Anticolitis activity in DSS-induced acute colitis C57BL/6 mouse model assessed as reduction in disease activity index at 30 mg/kg, sc bid for 10 days; format: functional; settings: C57BL/6, sc, 240 h

Row | SMILES | bioavailability [1] | clearance [2] | Stability [3] | half-life [4] | AUC [5] | solubility [6] | Stability [7] | Ki [9] | Activity [8] | inhibition in vivo at 30 mg/kg [10] | inhibition in vivo at 10 mg/kg [11] | inhibition in vivo at 100 mg/kg [12] | Activity [13] | inhibition in vivo at 3 mg/kg [14] | inhibition in vivo at 30 mg/kg [15]
1 | Cc1cccc(N2C(=O)c3c(Cl)ccc(NS(=O)(=O)c4ccc(C(C)(C)C)cc4)c3C2=O)n1 | 95% | 2.34 mL/min/kg | 42% | 1.32 h | 67900 ng·h/mL | 27 µM (≈ 13.1 µg/mL) | 61% | – | – | – | – | – | – | – | –
2 | COc1ccncc1N1C(=O)c2c(Cl)ccc(NS(=O)(=O)c3ccc(C(C)(C)C)cc3)c2C1=O | 100% | 6.86 mL/min/kg | 60% | 1.03 h | 35600 ng·h/mL | 10 µM (≈ 5 µg/mL) | 81% | – | – | – | – | – | – | – | –
3 | CC(C)(C)c1ccc(S(=O)(=O)Nc2ccc(Cl)cc2C(=O)c2cc[n+]([O-])cc2)cc1 [VERCIRNON] | 22% | 103 mL/min/kg | 9% | 0.16 h | 340 ng·h/mL | 6 µM (≈ 2.67 µg/mL) | 73% | – | 17% | – | – | – | – | – | –
4 | CC(C)(C)c1ccc(S(=O)(=O)Nc2cccc3c2C(=O)N(Cc2cccnc2)C3=O)cc1 | – | – | – | – | – | – | – | 618 nM | – | – | – | – | – | – | –
5 | Cc1ncccc1N1C(=O)c2c(Cl)ccc(NS(=O)(=O)c3ccc(C(C)(C)C)cc3)c2C1=O | 73% | 2.6 mL/min/kg | 62% | 3.26 h | 46800 ng·h/mL | 81 µM (≈ 39.2 µg/mL) | 89% | – | – | – | – | – | – | – | –
6 | CC(C)(C)c1ccc(S(=O)(=O)Nc2ccc(Cl)c3c2C(=O)N(Cc2ccc[n+]([O-])c2)C3=O)cc1 | 33% | 3.92 mL/min/kg | 8% | 0.62 h | 13900 ng·h/mL | 126 µM (≈ 63 µg/mL) | 15% | – | – | 31% | 21% | 58% | Active | – | 24%

Continued, in another order:

Row | bioavailability [1] | clearance [2] | Stability [3] | half-life [4] | AUC [5] | solubility [6] | Stability [7] | Ki [9] | SMILES | Activity [8] | inhibition in vivo at 30 mg/kg [10] | inhibition in vivo at 10 mg/kg [11] | inhibition in vivo at 100 mg/kg [12] | Activity [13] | inhibition in vivo at 3 mg/kg [14] | inhibition in vivo at 30 mg/kg [15]
7 | 56% | 2.57 mL/min/kg | 79% | 1.05 h | 36000 ng·h/mL | 69 µM (≈ 34.5 µg/mL) | 81% | – | CC(C)(C)c1ccc(S(=O)(=O)Nc2ccc(Cl)c3c2C(=O)N(Cc2cccc[n+]2[O-])C3=O)cc1 | – | 33% | 32% | 51% | Active | – | –
8 | – | – | – | – | – | – | – | 19 nM | CC(C)(C)c1ccc(S(=O)(=O)Nc2ccc(Cl)c3c2C(=O)N(c2ccc(F)nc2)C3=O)cc1 | – | – | – | – | – | – | –
9 | 48% | 4.69 mL/min/kg | 76% | 1.28 h | 16200 ng·h/mL | 114 µM (≈ 57 µg/mL) | 71% | – | Cc1c(N2C(=O)c3c(Cl)ccc(NS(=O)(=O)c4ccc(C(C)(C)C)cc4)c3C2=O)ccc[n+]1[O-] | – | 51% | 27% | 86% | Active | 41% | –
10 | 25% | 1.73 mL/min/kg | 64% | 5.37 h | 24000 ng·h/mL | 26 µM (≈ 13 µg/mL) | 67% | 3 nM | COc1ncccc1N1C(=O)c2c(Cl)ccc(NS(=O)(=O)c3ccc(C(C)(C)C)cc3)c2C1=O | – | – | – | – | – | – | –
